Results as given in ChEMBL document CHEMBL4196009, “Novel vitexin-inspired scaffold against leukemia” (Eur J Med Chem, 2018).
Activity calls are given as the source filed them. No cut-off for these calls is given here.

Experiments:
[1] = tested on: KOPN-8; experiment: Induction of apoptosis in human KOPN8 cells assessed as downregulation of Mcl-1 level after 3 to 24 hrs by Western blot analysis; type: functional, cell-based
How it was run: (§1)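 KOPN-8 cells were treated at 10–100 µM final, with or without N-acetylcysteine co-addition, for 3 h and 24 h. Lysates were analysed by Western blot for PARP cleavage, Mcl-1, phospho-Ser2 RNAPII CTD, c-Myc, total Rb and pRb. Levels are relative to the vehicle control.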

[2] = tested on: KOPN-8; experiment: Cell cycle arrest in human KOPN8 cells assessed as accumulation at G2/M phase at 10 uM after 24 hrs by propidium iodide staining-based flow cytometry (reference value: 9.67%); type: functional
How it was run: (§2)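 KOPN-8 cells treated 24 h alongside a DMSO vehicle and a staurosporine (2.0 µM) positive control. Apoptosis was scored by FITC Annexin V / propidium iodide flow cytometry with quadrant gating (early, late apoptotic). DNA content was measured by PI staining to give the percentage of cells in G0/G1, S and G2/M. Groups were compared by t-test; error bars are SD.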

[3] = tested on: SUP-B15; experiment: Induction of apoptosis in human SUP-B15 cells assessed as late apoptotic cells at 10 uM after 24 hrs by Annexin V-FITC/propidium iodide staining-based flow cytometry (reference value: 2.2%); type: functional
[4] = tested on: KOPN-8; experiment: Effect on c-Myc expression in human KOPN8 cells at 30 uM after 24 hrs by Western blot analysis relative to control; type: functional; how it was run: as §1
[5] = organism: Homo sapiens; experiment: Inhibition of RNA polymerase 2 C-terminal domain phosphorylation at Ser2 residue in human KOPN8 cells at 100 uM pre-treated with NAC for 1 hr and measured after 24 hrs by Western blot analysis relative to control; type: cell-based
How it was run: (§3)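 KOPN-8 cells were exposed to compound for 3 h and 24 h, with or without N-acetylcysteine added to a parallel set as antioxidant. Lysates were analysed by Western blot for cleaved PARP, Mcl-1, Ser-2-phosphorylated RNAPII CTD, cMyc, total Rb and pRb. Signals were compared against controls for dose-dependent change.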

[6] = organism: Homo sapiens; experiment: Inhibition of RNA polymerase 2 C-terminal domain phosphorylation at Ser2 residue in human KOPN8 cells at 30 uM after 3 hrs by Western blot analysis relative to control; type: cell-based; how it was run: as §3
[7] = tested on: KOPN-8; experiment: Effect on c-Myc expression in human KOPN8 cells at 100 uM after 3 hrs by Western blot analysis relative to control; type: functional; how it was run: as §1
[8] = tested on: KOPN-8; experiment: Induction of apoptosis in human KOPN8 cells assessed as effect on Mcl-1 level at 100 uM after 24 hrs by Western blot analysis relative to control; type: functional; how it was run: as §1
[9] = tested on: KOPN-8; experiment: Induction of apoptosis in human KOPN8 cells assessed as effect on Mcl-1 level at 10 uM after 24 hrs by Western blot analysis relative to control; type: functional; how it was run: as §1
[10] = tested on: KOPN-8; experiment: Effect on c-Myc expression in human KOPN8 cells at 10 uM after 3 hrs by Western blot analysis relative to control; type: functional; how it was run: as §1
[11] = tested on: KOPN-8; experiment: Induction of apoptosis in human KOPN8 cells assessed as upregulation of cleaved PARP level at 0.5 uM pre-treated with NAC for 1 hr and measured after 3 hrs by Western blot analysis; type: functional, cell-based; how it was run: as §3
[12] = tested on: KOPN-8; experiment: Cell cycle arrest in human KOPN8 cells assessed as accumulation at G2/M phase at 5 uM after 24 hrs by propidium iodide staining-based flow cytometry (reference value: 9.67%); type: functional; how it was run: as §2
[13] = tested on: KOPN-8; experiment: Induction of apoptosis in human KOPN8 cells assessed as effect on Mcl-1 level at 0.5 uM after 3 hrs by Western blot analysis relative to control; type: functional

COc1ccc(-c2c(I)c(=O)c3c(OC)cc(OC)cc3n2S(=O)(=O)c2ccc(OC)cc2)cc1
Activity [1]: Dose-dependent effect | Activity [2]: 27.12% | Activity [3]: 7% | fold change (FC) [4]: 0.9 | fold change (FC) [5]: 0.1 | fold change (FC) [6]: 1 | fold change (FC) [7]: 0.2 | fold change (FC) [8]: 0.1 | fold change (FC) [9]: 1.1 | fold change (FC) [10]: 0.9

CN(C)C(=O)c1cc2cnc(Nc3ccc(N4CCNCC4)cn3)nc2n1C1CCCC1 [RIBOCICLIB]
Activity [11]: inactive | Activity [12]: 28.79% | fold change (FC) [13]: 0.9
